≈ marks a conversion by molar mass, not a printed value.
Tests used:
Escherichia coli [1] = assay: Antibacterial activity against ESBL-producing Escherichia coli ATCC 35218 strains 15 1 to 3 assessed as reduction in bacterial growth incubated for 18 to 20 hrs by CLSI based microdilution method; type: functional; settings: time 18-20 hrs
Procedure, shortened: (§1)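 CLSI broth microdilution. Compounds in DMSO (levofloxacin and meropenem in water), serial twofold dilutions in broth, 64 to 0.008 μg/mL. […] Results reported as MIC ranges across strains.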

[2] = target: hERG (KCNH2) potassium channel (Homo sapiens, UniProt Q12809); assay: Inhibition of hERG potassium channel assessed as maximum inhibition rate at 40 uM at -80 mV holding potential incubated for 120 seconds by whole cell-automated voltage clamp analysis assay relative to control; type: toxicity; settings: time 120 sec
Sequence of hERG (KCNH2) potassium channel (Q12809 whole entry): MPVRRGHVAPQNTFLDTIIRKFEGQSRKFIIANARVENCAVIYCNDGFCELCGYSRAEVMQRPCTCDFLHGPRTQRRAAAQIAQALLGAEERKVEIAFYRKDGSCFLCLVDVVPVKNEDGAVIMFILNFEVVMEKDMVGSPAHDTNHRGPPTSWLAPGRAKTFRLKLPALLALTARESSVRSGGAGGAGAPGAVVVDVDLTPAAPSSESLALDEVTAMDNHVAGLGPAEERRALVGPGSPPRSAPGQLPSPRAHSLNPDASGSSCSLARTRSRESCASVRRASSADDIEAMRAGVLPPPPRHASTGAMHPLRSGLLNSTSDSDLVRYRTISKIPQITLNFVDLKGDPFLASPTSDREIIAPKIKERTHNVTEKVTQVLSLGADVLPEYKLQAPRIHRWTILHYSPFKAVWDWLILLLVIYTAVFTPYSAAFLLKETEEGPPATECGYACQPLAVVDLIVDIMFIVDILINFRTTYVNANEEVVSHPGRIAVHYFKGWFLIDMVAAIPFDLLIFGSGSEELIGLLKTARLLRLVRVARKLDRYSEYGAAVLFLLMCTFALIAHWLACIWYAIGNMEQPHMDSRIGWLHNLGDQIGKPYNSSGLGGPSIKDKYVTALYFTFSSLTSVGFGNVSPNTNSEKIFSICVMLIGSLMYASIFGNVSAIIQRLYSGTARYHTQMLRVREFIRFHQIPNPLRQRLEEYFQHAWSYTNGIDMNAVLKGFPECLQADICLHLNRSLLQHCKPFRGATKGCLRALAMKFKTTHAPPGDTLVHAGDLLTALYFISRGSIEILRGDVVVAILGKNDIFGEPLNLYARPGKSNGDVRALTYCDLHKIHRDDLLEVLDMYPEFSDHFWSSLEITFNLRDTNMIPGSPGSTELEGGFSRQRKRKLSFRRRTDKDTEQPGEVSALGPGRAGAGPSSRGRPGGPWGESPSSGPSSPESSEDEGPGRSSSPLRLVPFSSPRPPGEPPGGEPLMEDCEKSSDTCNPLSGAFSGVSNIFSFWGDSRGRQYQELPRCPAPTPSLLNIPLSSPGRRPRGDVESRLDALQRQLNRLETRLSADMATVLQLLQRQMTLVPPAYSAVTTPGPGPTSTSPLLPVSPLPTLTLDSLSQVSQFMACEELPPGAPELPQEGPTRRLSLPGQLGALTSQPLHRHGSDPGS
Procedure, shortened: (§2)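 Automated whole-cell patch clamp, holding potential −80 mV. Voltage protocol applied every 20 s. Baseline set with external solution containing 0.1% DMSO and stabilised 3 min. Compound applied until steady state, at least 3 min, then washout. Maximum tested concentration 40 μM, or 3 μM for cisapride as positive control.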

Staphylococcus aureus [3] = assay: Antibacterial activity against methicillin-sensitive Staphylococcus aureus strains 15 1 to 4 assessed as reduction in bacterial growth incubated for 18 to 20 hrs by CLSI based microdilution method; type: functional; settings: time 18-20 hrs
Procedure, shortened: (§3)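 Broth microdilution per CLSI. Compounds dissolved in DMSO (levofloxacin and meropenem in water) as 64 μg/mL stock, then serial twofold dilutions in broth giving 64 to 0.008 μg/mL. […] Clinical isolates tested as several strains per group; racemic GP-1 served as positive control; values given as MIC ranges.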

[4] = test system: Staphylococcus epidermidis; assay: Antibacterial activity against methicillin-sensitive Staphylococcus epidermidis strains 15 1 to 4 assessed as reduction in bacterial growth incubated for 18 to 20 hrs by CLSI based microdilution method; type: functional; settings: time 18-20 hrs; procedure, shortened: as §3
Pseudomonas aeruginosa [5] = assay: Antibacterial activity against multidrug resistant Pseudomonas aeruginosa strains 15 1 to 3 assessed as reduction in bacterial growth incubated for 18 to 20 hrs by CLSI based microdilution method; type: functional; settings: time 18-20 hrs; procedure, shortened: as §3
[6] = target: Voltage-gated inwardly rectifying potassium channel KCNH2 (Homo sapiens, UniProt Q12809); assay: Inhibition of hERG potassium channel assessed as […] at -80 mV holding potential incubated for 120 seconds by whole cell-automated voltage clamp analysis assay; type: toxicity; procedure, shortened: as §2
Sequence of Voltage-gated inwardly rectifying potassium channel KCNH2 (Q12809 whole entry): as above

Staphylococcus aureus [7] = assay: Antibacterial activity against methicillin-resistant Staphylococcus aureus strains 15 1 to 4 assessed as reduction in bacterial growth incubated for 18 to 20 hrs by CLSI based microdilution method; type: functional; settings: time 18-20 hrs; procedure, shortened: as §3
Escherichia coli [8] = assay: Antibacterial activity against Escherichia coli ATCC 35218 strains 15 1 to 3 assessed as reduction in bacterial growth incubated for 18 to 20 hrs by CLSI based microdilution method; type: functional; settings: time 18-20 hrs; procedure, shortened: as §1
Acinetobacter baumannii [9] = assay: Antibacterial activity agains OXA23-producing multidrug resistant Acinetobacter baumannii assessed as reduction in bacterial growth incubated for 18 to 20 hrs by CLSI based microdilution method; type: functional; settings: time 18-20 hrs; procedure, shortened: as §3
Escherichia coli [10] = assay: Antibacterial activity against multidrug resistant wild type Escherichia coli NCTC 13353 assessed as reduction in bacterial growth incubated for 18 to 20 hrs by CLSI based microdilution method; type: functional; settings: time 18-20 hrs; procedure, shortened: as §3
Escherichia coli [11] = assay: Antibacterial activity against multidrug resistant wild type Escherichia coli ATCC BAA-2340 assessed as reduction in bacterial growth incubated for 18 to 20 hrs by CLSI based microdilution method; type: functional; settings: time 18-20 hrs; procedure, shortened: as §3
Klebsiella pneumoniae [12] = assay: Antibacterial activity agains wild type Klebsiella pneumoniae ATCC BAA-2470 assessed as reduction in bacterial growth incubated for 18 to 20 hrs by CLSI based microdilution method; type: functional; settings: time 18-20 hrs; procedure, shortened: as §3
Escherichia coli [13] = assay: Antibacterial activity against ESBL-producing multidrug resistant Escherichia coli assessed as reduction in bacterial growth incubated for 18 to 20 hrs by CLSI based microdilution method; type: functional; settings: time 18-20 hrs; procedure, shortened: as §3
Pseudomonas aeruginosa [14] = assay: Antibacterial activity against wild type Pseudomonas aeruginosa ATCC 27853 assessed as reduction in bacterial growth incubated for 18 to 20 hrs by CLSI based microdilution method; type: functional; settings: time 18-20 hrs; procedure, shortened: as §1
Klebsiella pneumoniae [15] = assay: Antibacterial activity agains wild type Klebsiella pneumoniae ATCC BAA-1705 assessed as reduction in bacterial growth incubated for 18 to 20 hrs by CLSI based microdilution method; type: functional; settings: time 18-20 hrs; procedure, shortened: as §1
Klebsiella pneumoniae [16] = assay: Antibacterial activity against KPC2-producing multidrug resistant Klebsiella pneumoniae assessed as reduction in bacterial growth incubated for 18 to 20 hrs by CLSI based microdilution method; type: functional; settings: time 18-20 hrs; procedure, shortened: as §3
Acinetobacter baumannii [17] = assay: Antibacterial activity against wild type Acinetobacter baumannii NCTC 13304 assessed as reduction in bacterial growth incubated for 18 to 20 hrs by CLSI based microdilution method; type: functional; settings: time 18-20 hrs; procedure, shortened: as §3
Pseudomonas aeruginosa [18] = assay: Antibacterial activity against IMP4-producing multidrug resistant Pseudomonas aeruginosa assessed as reduction in bacterial growth incubated for 18 to 20 hrs by CLSI based microdilution method; type: functional; settings: time 18-20 hrs; procedure, shortened: as §3

Structure (SMILES) | MIC (Escherichia coli [1]) [µg/mL] | inhibition at 2 min, 40 µM [2] [%] | MIC (Staphylococcus aureus [3]) [µg/mL] | MIC [4] [µg/mL] | MIC (Pseudomonas aeruginosa [5]) [µg/mL] | IC50 [6] [µM] | MIC (Staphylococcus aureus [7]) [µg/mL] | MIC (Escherichia coli [8]) [µg/mL] | MIC (Acinetobacter baumannii [9]) [µg/mL] | MIC (Escherichia coli [10]) [µg/mL] | MIC (Escherichia coli [11]) [µg/mL] | MIC (Klebsiella pneumoniae [12]) [µg/mL] | MIC (Escherichia coli [13]) [µg/mL] | MIC (Pseudomonas aeruginosa [14]) [µg/mL] | MIC (Klebsiella pneumoniae [15]) [µg/mL] | MIC (Klebsiella pneumoniae [16]) [µg/mL] | MIC (Acinetobacter baumannii [17]) [µg/mL] | MIC (Pseudomonas aeruginosa [18]) [µg/mL]
CNc1cc(F)cc2c1[nH]c1nc(Oc3cnc(C)nc3)nc(N3CC/C(=C(\F)CN)C3)c12 | 0.015 (≈ 0.0332 µM) | 41.6 | < 0.008 | < 0.008 | 2 (≈ 4.42 µM) | > 40 | 0.008 (≈ 0.0177 µM) | < 0.06 | – | – | – | – | – | – | – | – | – | –
CCC(CO)=C1CN(c2nc(Oc3cnc4ccnn4c3)nc3[nH]c4c(NC)cc(F)cc4c23)C1 | 0.25 (≈ 0.527 µM) | – | – | – | – | – | – | 0.25 (≈ 0.527 µM) | – | – | – | – | – | – | – | – | – | –
[2H]C([2H])([2H])Nc1cc(F)cc2c1[nH]c1nc(Oc3cnc(C(C)O)nc3)nc(N3CC(=C(CC)CN)C3)c12 (centres undefined) | – | – | – | – | – | – | – | – | 2 (≈ 4.15 µM) | 1 (≈ 2.08 µM) | 2 (≈ 4.15 µM) | 8 (≈ 16.6 µM) | 4 (≈ 8.31 µM) | 8 (≈ 16.6 µM) | 8 (≈ 16.6 µM) | 4 (≈ 8.31 µM) | 2 (≈ 4.15 µM) | 16 (≈ 33.2 µM)
CNc1cc(F)cc2c1[nH]c1nc(Oc3cnc(C)nc3)nc(N3CC(=C(C)CO)C3)c12 | > 64 | – | < 0.03 | < 0.03 | > 64 | – | – | 0.25 (≈ 0.574 µM) | – | – | – | – | – | – | – | – | – | –
CNc1cc(F)cc2c1[nH]c1nc(Oc3cnc(C)nc3)nc(N3CC/C(=C(/F)CN)C3)c12 | 0.125 (≈ 0.276 µM) | – | < 0.008 | < 0.008 | 2 (≈ 4.42 µM) | – | 0.008 (≈ 0.0177 µM) | 0.06 (≈ 0.133 µM) | – | – | – | – | – | – | – | – | – | –
CC(C)(O/N=C(\C(=O)N[C@@H]1C(=O)N2C(C(=O)[O-])=C(C[N+]3(CCNC(=O)c4ccc(O)c(O)c4Cl)CCCC3)CS[C@H]12)c1csc(N)n1)C(=O)O [CEFIDEROCOL] | – | – | – | – | – | – | – | – | 2 (≈ 2.66 µM) | 4 (≈ 5.32 µM) | 4 (≈ 5.32 µM) | > 64 | 0.25 (≈ 0.332 µM) | 4 (≈ 5.32 µM) | 32 (≈ 42.5 µM) | 2 (≈ 2.66 µM) | 2 (≈ 2.66 µM) | 1 (≈ 1.33 µM)
CNc1cc(F)cc2c1[nH]c1nc(Oc3cnc(C)nc3)nc(N3CC(=CC(C)O)C3)c12 (centres undefined) | 0.5 (≈ 1.15 µM) | – | < 0.008 | < 0.008 | > 16 | – | – | 0.125 (≈ 0.287 µM) | – | – | – | – | – | – | – | – | – | –
CCC(CN)=C1CN(c2nc(Oc3cnc(C)nc3)nc3[nH]c4c(NC)cc(F)c(F)c4c23)C1 | 64 (≈ 137 µM) | – | 0.25 (≈ 0.536 µM) | < 0.03 | > 64 | – | 0.25 (≈ 0.536 µM) | 0.5 (≈ 1.07 µM) | – | – | – | – | – | – | – | – | – | –
CNc1cc(F)cc2c1[nH]c1nc(Oc3cnc(C)nc3)nc(N3CCC(=C(F)CN)CC3)c12 | 0.5 (≈ 1.07 µM) | 70.4 | 0.015 (≈ 0.0322 µM) | < 0.008 | > 8 | 18.4 | 0.015 (≈ 0.0322 µM) | 0.06 (≈ 0.129 µM) | – | – | – | – | – | – | – | – | – | –
CNc1cc(F)cc2c1[nH]c1nc(Oc3cnc(C)nc3)nc(N3CC(=C(Cl)CN)C3)c12 | 1 (≈ 2.2 µM) | 34.3 | < 0.008 | < 0.008 | 8 (≈ 17.6 µM) | > 40 | – | 0.25 (≈ 0.55 µM) | – | – | – | – | – | – | – | – | – | –
CNc1cc(F)cc2c1[nH]c1nc(Oc3cnc(C)nc3)nc(N3CC(=C(CO)C(C)C)C3)c12 | 0.5 (≈ 1.08 µM) | – | < 0.008 | < 0.03 | ≥ 64 | – | < 0.03 | 0.125 (≈ 0.27 µM) | – | – | – | – | – | – | – | – | – | –
CCC(CN)=C1CN(c2nc(Sc3cnc(C)nc3)nc3[nH]c4c(NC)cc(F)cc4c23)C1 | 1 (≈ 2.15 µM) | – | 0.008 (≈ 0.0172 µM) | < 0.008 | > 16 | – | < 0.008 | 0.5 (≈ 1.08 µM) | – | – | – | – | – | – | – | – | – | –

Source: ChEMBL document CHEMBL5096186, “Design, Synthesis, and Biological Evaluation of Novel Pyrimido[4,5-b]indole Derivatives Against Gram-Negative Multidrug-Resistant Pathogens” (J Med Chem, 2021)
